The source made the active and inactive calls. No cut-off for these calls is given here.
Tests used:
[1] = tested on: Rattus norvegicus; experiment: Percentage of fall in systolic blood pressure (SBP) at the following hours after dosing at 75 mg/kg (po) at 2 hr in spontaneously hypertensive rats(SHR); NS means not significant; format: functional, organism-based; design: dose 75 mg/kg; conditions: Artery
Method in brief: (§1)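 Male spontaneously hypertensive rats (Wistar-Kyoto strain), unanesthetized, dosed orally; systolic pressure measured by indirect tail cuff. Before each reading, rats warmed at 35-37 °C for 15-20 min to dilate the caudal artery. Five rats per treatment group; result is percentage fall in systolic pressure versus untreated control. Significance tested against control.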

[2] = tested on: Rattus norvegicus; experiment: Percentage of fall in systolic blood pressure (SBP) at the following hours after dosing at 75 mg/kg (po) at 7.5 hr in spontaneously hypertensive rats(SHR); format: functional, Artery; method in brief: as §1
[3] = tested on: Rattus norvegicus; experiment: Percentage of fall in systolic blood pressure (SBP) at the following hours after dosing at 75 mg/kg (po) at 24 hr in spontaneously hypertensive rats(SHR); NS means not significant; format: functional, organism-based; design: dose 75 mg/kg; conditions: Artery; method in brief: as §1
[4] = tested on: Rattus norvegicus; experiment: Percentage of fall in systolic blood pressure (SBP) at the following hours after dosing at 75 mg/kg (po) at 5 hr in spontaneously hypertensive rats(SHR); NS means not significant; format: functional, organism-based; design: dose 75 mg/kg; conditions: Artery; method in brief: as §1
[5] = molecular target: T1, Adrenergic receptor beta (Rattus norvegicus, UniProt P18090+P10608+P26255); experiment: Evaluated for beta-receptor affinity, determined in rat brain membrane fraction with [3H]- dihydroalprenolol; format: cell membranes
Method in brief: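 Rat brain with cerebellum removed, homogenized in ice-cold 50 mM Tris-HCl pH 8.0 and spun at 50000g for 15 min, pellet washed once more the same way. Binding used 0.4-0.6 mg protein, 1 nM [3H]dihydroalprenolol, 50 mM Tris pH 8.0, and 5-10 competitor concentrations. IC50 read visually from a semilog plot; Ki from Cheng-Prusoff with KD approximately 1 nM.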

[6] = tested on: Rattus norvegicus; experiment: […] systolic blood pressure (SBP) for compound-treated group relative to the value for untreated control at 75 mg/kg dose (po) in spontaneously hypertensive rats(SHR); format: functional, Artery; method in brief: as §1
[7] = molecular target: T1, Adrenergic receptor beta; experiment: Evaluated for beta-receptor affinity determined in rat brain membrane fraction with [3H]- dihydroalprenolol; format: cell membranes
[8] = tested on: Rattus norvegicus; experiment: Percentage of fall in systolic blood pressure (SBP) after dosing at 17 mg/kg (po) at 7.5 hr in spontaneously hypertensive rats(SHR); format: functional, Artery; method in brief: as §1
[9] = tested on: Rattus norvegicus; experiment: Percentage of fall in systolic blood pressure (SBP) after dosing at 17 mg/kg (po) at 5 hr in spontaneously hypertensive rats(SHR); format: functional, Artery; method in brief: as §1
[10] = tested on: Rattus norvegicus; experiment: Percentage of fall in systolic blood pressure (SBP) after dosing at 17 mg/kg (po) at 24 hr in spontaneously hypertensive rats(SHR); format: functional, Artery; method in brief: as §1
[11] = tested on: Rattus norvegicus; experiment: Percentage of fall in systolic blood pressure (SBP) after dosing at 17 mg/kg (po) at 2 hr in spontaneously hypertensive rats(SHR). NS means not significant; format: functional, organism-based; design: dose 17 mg/kg; conditions: Artery; method in brief: as §1
[12] = tested on: Rattus norvegicus; experiment: Percentage of fall in systolic blood pressure (SBP) after dosing at 8 mg/kg (po) at 7.5 hr in spontaneously hypertensive rats(SHR); format: functional, Artery; method in brief: as §1
[13] = tested on: Rattus norvegicus; experiment: […] systolic blood pressure (SBP) for compound-treated group relative to the value for untreated control at 17 mg/kg dose (po) in spontaneously hypertensive rats(SHR); format: functional, Artery; method in brief: as §1
[14] = tested on: Rattus norvegicus; experiment: Percentage of fall in systolic blood pressure (SBP) at the following hours after dosing at 8 mg/kg (po) at 5 hr in spontaneously hypertensive rats(SHR); format: functional, Artery; method in brief: as §1
[15] = tested on: Rattus norvegicus; experiment: Percentage of fall in systolic blood pressure (SBP) after dosing at 8 mg/kg (po) at 2 hr in spontaneously hypertensive rats(SHR). NS means not significant; format: functional, organism-based; design: dose 8 mg/kg; conditions: Artery; method in brief: as §1
[16] = tested on: Rattus norvegicus; experiment: […] systolic blood pressure (SBP) for compound-treated group relative to the value for untreated control at 8 mg/kg dose (po) in spontaneously hypertensive rats(SHR); format: functional, Artery; method in brief: as §1
[17] = tested on: Rattus norvegicus; experiment: Percentage of fall in systolic blood pressure (SBP) after dosing at 8 mg/kg at 24 hr in spontaneously hypertensive rats(SHR). NS means not significant; format: functional, organism-based; design: dose 8 mg/kg; conditions: Artery; method in brief: as §1
[18] = tested on: Rattus norvegicus; experiment: Evaluated for the percentage inhibition of the depressor response of isoproterenol (0.25 mg/kg, iv) in spontaneously hypertensive rats at 150 mg/kg perorally; NI means no inhibition at 10 mg/kg, iv; format: functional, organism-based
Method in brief: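 Male SHR, three per group, dosed orally 150 mg/kg as suspension in 4% Clearjel. At 4 h, anesthetized with sodium pentobarbital (45 mg/kg, ip); femoral artery and vein cannulated; arterial pressure monitored continuously. Isoproterenol given iv in 0.1 mL saline; depressor response compared with Clearjel vehicle-treated rats as percentage inhibition.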

[19] = tested on: Rattus norvegicus; experiment: Percentage of fall in systolic blood pressure (SBP) at the following hours after dosing at 75 mg/kg (po) at 7.5 hr in spontaneously hypertensive rats(SHR); NS means not significant; format: functional, organism-based; design: dose 75 mg/kg; conditions: Artery; method in brief: as §1
[20] = organism: Rattus norvegicus; experiment: animal or person; conditions: iv, read-out: Inhibition
[21] = tested on: Rattus norvegicus; experiment: Evaluated for the percentage inhibition of the depressor response of isoproterenol (0.25 mg/kg, iv) in spontaneously hypertensive rats at 150 mg/kg peroral dose; NI means no inhibition at 10 mg/kg, iv
[22] = tested on: Rattus norvegicus; experiment: Percentage of fall in systolic blood pressure (SBP) at the following hours after dosing at 75 mg/kg (po) at 5 hr in spontaneously hypertensive rats(SHR); format: functional, Artery; method in brief: as §1
[23] = tested on: Rattus norvegicus; experiment: Percentage of fall in systolic blood pressure (SBP) at the following hours after dosing at 75 mg/kg (po) at 2 hr in spontaneously hypertensive rats(SHR); format: functional, Artery; method in brief: as §1
[24] = tested on: Rattus norvegicus; experiment: Percentage of fall in systolic blood pressure (SBP) at the following hours after dosing at 75 mg/kg (po) at 24 hr in spontaneously hypertensive rats(SHR); format: functional, Artery; method in brief: as §1

## CCCCNCC(O)COc1ccc2c(=O)c(-c3ccccc3)c(-c3ccccc3)oc2c1 (stereo unspecified)
[1]
  Decrease in SBP: inactive
[2]
  Decrease in SBP: 11%
[3]
  Decrease in SBP: inactive
[4]
  Decrease in SBP: inactive
[5]
  Ki: > 0.00005 M
[6]
  SBP: 199 mmHg

## CC(C)NCC(O)COc1ccc2c(=O)c(-c3ccccc3)c(-c3ccccc3)oc2c1.Cl (stereo unspecified)
[7]
  Ki: > 0.00005 M
[8]
  Decrease in SBP: 20%
[9]
  Decrease in SBP: 14%
[10]
  Decrease in SBP: 11%
[11]
  Decrease in SBP: inactive
[12]
  Decrease in SBP: 8%
[13]
  SBP: 195 mmHg
[14]
  Decrease in SBP: 10%
[15]
  Decrease in SBP: inactive
[16]
  SBP: 198 mmHg
[17]
  Decrease in SBP: inactive
[18]
  inhibition: inactive

## CC(C)NCC(O)COc1cccc2ccccc12 (stereo unspecified) [PROPRANOLOL]
[1]
  Decrease in SBP: inactive
[19]
  Decrease in SBP: inactive
[3]
  Decrease in SBP: inactive
[4]
  Decrease in SBP: inactive
[6]
  SBP: 212 mmHg
[20]
  inhibition in vivo at 10 mg/kg: 100%

## CCCN(C)CC(O)COc1ccc2c(=O)c(-c3ccccc3)c(-c3ccccc3)oc2c1.O=C(O)/C=C\C(=O)O (stereo unspecified)
[21]
  inhibition: inactive
[22]
  Decrease in SBP: 9%
[2]
  Decrease in SBP: 10%
[23]
  Decrease in SBP: 7%
[24]
  Decrease in SBP: 18%
[6]
  SBP: 199 mmHg

## CCCCCNCC(O)COc1ccc2c(=O)c(-c3ccccc3)c(-c3ccccc3)oc2c1 (stereo unspecified)
[1]
  Decrease in SBP: inactive
[19]
  Decrease in SBP: inactive
[3]
  Decrease in SBP: inactive
[4]
  Decrease in SBP: inactive
[6]
  SBP: 191 mmHg

## CCC(C)NCC(O)COc1ccc2c(=O)c(-c3ccccc3)c(-c3ccccc3)oc2c1 (stereo unspecified)
[21]
  inhibition: inactive
[22]
  Decrease in SBP: 18%
[2]
  Decrease in SBP: 19%
[23]
  Decrease in SBP: 12%
[24]
  Decrease in SBP: 19%
[6]
  SBP: 210 mmHg

— ChEMBL document CHEMBL1123732, “Flavones. 1. Synthesis and antihypertensive activity of (3-phenylflavonoxy)propanolamines without beta-adrenoceptor antagonism” (J Med Chem, 1987)
